Results taken from ChEMBL document CHEMBL1255404, “Spread of OXA-48-encoding plasmid in Turkey and beyond” (2010).
Values after ≈ are worked out from the molar mass of the structure shown.

Legend:
Format in all cases: functional
Klebsiella pneumoniae [1] = experiment: Antimicrobial activity against Klebsiella pneumoniae isolate Kp5A expressing beta-lactamase OXA-48 and SHV-5 by Etest method
Escherichia coli [2] = experiment: Antimicrobial activity against Escherichia coli isolate J53 harboring pI-1 containing beta-lactamase OXA-48 located within transposon Tn1999.2 by Etest method
How it was run: (§1)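 β-Lactam MICs read with Etest strips. Strains are E. coli J53 recipient and J53 transconjugants carrying OXA-48-positive plasmids recovered from clinical enterobacterial isolates.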

Escherichia coli [3] = experiment: Antimicrobial activity against Escherichia coli isolate J53 harboring pA-1 containing beta-lactamase OXA-48 located within transposon Tn1999 by Etest method; how it was run: as §1
Klebsiella pneumoniae [4] = experiment: Antimicrobial activity against Klebsiella pneumoniae isolate Kp3A expressing beta-lactamase OXA-48 by Etest method
How it was run: (§2)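 MICs of β-lactams read from Etest strips. The test organisms are carbapenem-resistant, OXA-48-positive clinical Enterobacteriaceae isolates recovered from Turkey, Lebanon, Egypt, France and Belgium.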

Escherichia coli [5] = experiment: Antimicrobial activity against Escherichia coli isolate A expressing beta-lactamase OXA-48 and TEM-150 by Etest method
Escherichia coli [6] = experiment: Antimicrobial activity against Escherichia coli isolate J53 harboring p6A containing beta-lactamase OXA-48 located within transposon Tn1999 by Etest method; how it was run: as §1
Providencia rettgeri = experiment: Antimicrobial activity against Providencia rettgeri isolate expressing beta-lactamase OXA-48 and TEM-101 by Etest method
Klebsiella pneumoniae [7] = experiment: Antimicrobial activity against Klebsiella pneumoniae isolate Kp6A expressing beta-lactamase OXA-48 and TEM-150 by Etest method
Escherichia coli [8] = experiment: Antimicrobial activity against Escherichia coli isolate J53 harboring pCF containing beta-lactamase OXA-48 located within transposon Tn1999 by Etest method; how it was run: as §1
Escherichia coli [9] = experiment: Antimicrobial activity against Escherichia coli isolate J53 harboring p3A containing beta-lactamase OXA-48 located within transposon Tn1999 by Etest method; how it was run: as §1
Enterobacter cloacae [10] = experiment: Antimicrobial activity against Enterobacter cloacae isolate 1 expressing beta-lactamase OXA-48 and SHV-5 by Etest method
Escherichia coli [11] = experiment: Antimicrobial activity against Escherichia coli isolate J53 harboring p7A containing beta-lactamase OXA-48 located within transposon Tn1999 by Etest method; how it was run: as §1
Escherichia coli [12] = experiment: Antimicrobial activity against Escherichia coli isolate J53 harboring pEnc2 containing beta-lactamase OXA-48 located within transposon Tn1999 by Etest method; how it was run: as §1
Escherichia coli [13] = experiment: Antimicrobial activity against Escherichia coli isolate J53 harboring pBb containing beta-lactamase OXA-48 located within transposon Tn1999.2 by Etest method; how it was run: as §1
Escherichia coli [14] = experiment: Antimicrobial activity against Escherichia coli isolate J53 by Etest method; how it was run: as §1
Klebsiella pneumoniae [15] = experiment: Antimicrobial activity against Klebsiella pneumoniae isolate KpBIC expressing beta-lactamase OXA-48 by Etest method; how it was run: as §2
Escherichia coli [16] = experiment: Antimicrobial activity against Escherichia coli isolate TOP10 harboring pBIC containing beta-lactamase OXA-48 located within transposon Tn1999.2 by Etest method
How it was run: (§3)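 β-Lactam MICs read with Etest strips. Strains are E. coli TOP10 host and TOP10 transformants made with plasmid DNA extract when conjugation failed. Transformants were selected on LB agar with ticarcillin 50 μg/ml.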

Enterobacter cloacae [17] = experiment: Antimicrobial activity against Enterobacter cloacae isolate 2 expressing beta-lactamase OXA-48 and SHV-5 by Etest method
Escherichia coli [18] = experiment: Antimicrobial activity against Escherichia coli isolate J53 harboring pEcA containing beta-lactamase OXA-48 located within transposon Tn1999.2 by Etest method; how it was run: as §1
Klebsiella pneumoniae [19] = experiment: Antimicrobial activity against Klebsiella pneumoniae isolate Kp11978 expressing beta-lactamase OXA-48, SHV-2a and TEM-1 by Etest method
Escherichia coli [20] = experiment: Antimicrobial activity against Escherichia coli isolate J53 harboring pL containing beta-lactamase OXA-48 located within transposon Tn1999.2 by Etest method; how it was run: as §1
Klebsiella pneumoniae [21] = experiment: Antimicrobial activity against Klebsiella pneumoniae isolate KpI-1 expressing beta-lactamase OXA-48 and CTX-M-15 by Etest method
Escherichia coli [22] = experiment: Antimicrobial activity against Escherichia coli isolate J53 harboring pBEL containing beta-lactamase OXA-48 located within transposon Tn1999.2 by Etest method; how it was run: as §1
Klebsiella pneumoniae [23] = experiment: Antimicrobial activity against Klebsiella pneumoniae isolate KpL expressing beta-lactamase OXA-48 by Etest method
Escherichia coli [24] = experiment: Antimicrobial activity against Escherichia coli isolate J53 harboring pI-2 containing beta-lactamase OXA-48 located within transposon Tn1999.2 by Etest method; how it was run: as §1
Escherichia coli [25] = experiment: Antimicrobial activity against Escherichia coli isolate J53 harboring p4A containing beta-lactamase OXA-48 located within transposon Tn1999 by Etest method; how it was run: as §1
Klebsiella pneumoniae [26] = experiment: Antimicrobial activity against Klebsiella pneumoniae isolate KpE expressing beta-lactamase OXA-48 and CTX-M-15 by Etest method
Klebsiella pneumoniae [27] = experiment: Antimicrobial activity against Klebsiella pneumoniae isolate Kp7A expressing beta-lactamase OXA-48 by Etest method; how it was run: as §2
Escherichia coli [28] = experiment: Antimicrobial activity against Escherichia coli isolate J53 harboring p5A containing beta-lactamase OXA-48 located within transposon Tn1999 by Etest method; how it was run: as §1
Klebsiella pneumoniae [29] = experiment: Antimicrobial activity against Klebsiella pneumoniae isolate KpB expressing OXA-48 and CTX-M-15 by Etest method
Klebsiella pneumoniae [30] = experiment: Antimicrobial activity against Klebsiella pneumoniae isolate Kp4A expressing beta-lactamase OXA-48 and CTX-M-15 by Etest method
Citrobacter freundii = experiment: Antimicrobial activity against Citrobacter freundii isolate expressing beta-lactamase OXA-48 by Etest method
Escherichia coli [31] = experiment: Antimicrobial activity against Escherichia coli isolate TOP10 harboring pPR containing beta-lactamase and TEM-101 by Etest method; how it was run: as §3
Escherichia coli [32] = experiment: Antimicrobial activity against Escherichia coli isolate J53 harboring pE containing beta-lactamase OXA-48 located within transposon Tn1999.2 by Etest method; how it was run: as §1
Escherichia coli [33] = experiment: Antimicrobial activity against Escherichia coli isolate TOP10 by Etest method; how it was run: as §3
Escherichia coli [34] = experiment: Antimicrobial activity against Escherichia coli isolate J53 harboring pEnc1 containing beta-lactamase OXA-48 located within transposon Tn1999 by Etest method; how it was run: as §1
Klebsiella pneumoniae [35] = experiment: Antimicrobial activity against Klebsiella pneumoniae isolate KpBEL expressing beta-lactamase OXA-48 by Etest method; how it was run: as §2
Klebsiella pneumoniae [36] = experiment: Antimicrobial activity against Klebsiella pneumoniae isolate KpI-2 expressing beta-lactamase OXA-48 and CTX-M-15 by Etest method

## CC(=O)OCC1=C(C(=O)O)N2C(=O)[C@@H](NC(=O)Cc3cccs3)[C@H]2SC1 [CEPHALOTHIN]
Klebsiella pneumoniae [1]
  MIC: > 512 µg/mL
Escherichia coli [2]
  MIC: 16 µg/mL (≈ 40.4 µM)
Escherichia coli [3]
  MIC: 0.5 µg/mL (≈ 1.26 µM)
Klebsiella pneumoniae [4]
  MIC: > 512 µg/mL
Escherichia coli [5]
  MIC: > 512 µg/mL
Escherichia coli [6]
  MIC: 16 µg/mL (≈ 40.4 µM)
Providencia rettgeri
  MIC: > 512 µg/mL
Klebsiella pneumoniae [7]
  MIC: > 512 µg/mL
Escherichia coli [8]
  MIC: > 512 µg/mL
Escherichia coli [9]
  MIC: 16 µg/mL (≈ 40.4 µM)
Enterobacter cloacae [10]
  MIC: > 512 µg/mL
Escherichia coli [11]
  MIC: 16 µg/mL (≈ 40.4 µM)
Escherichia coli [12]
  MIC: 16 µg/mL (≈ 40.4 µM)
Escherichia coli [13]
  MIC: 16 µg/mL (≈ 40.4 µM)
Escherichia coli [14]
  MIC: 4 µg/mL (≈ 10.1 µM)
Klebsiella pneumoniae [15]
  MIC: > 512 µg/mL
Escherichia coli [16]
  MIC: 16 µg/mL (≈ 40.4 µM)
Enterobacter cloacae [17]
  MIC: > 512 µg/mL
Escherichia coli [18]
  MIC: 16 µg/mL (≈ 40.4 µM)
Klebsiella pneumoniae [19]
  MIC: > 512 µg/mL
Escherichia coli [20]
  MIC: 8 µg/mL (≈ 20.2 µM)
Klebsiella pneumoniae [21]
  MIC: > 512 µg/mL
Escherichia coli [22]
  MIC: 16 µg/mL (≈ 40.4 µM)
Klebsiella pneumoniae [23]
  MIC: 32 µg/mL (≈ 80.7 µM)
Escherichia coli [24]
  MIC: 16 µg/mL (≈ 40.4 µM)
Escherichia coli [25]
  MIC: 16 µg/mL (≈ 40.4 µM)
Klebsiella pneumoniae [26]
  MIC: > 512 µg/mL
Klebsiella pneumoniae [27]
  MIC: > 512 µg/mL
Escherichia coli [28]
  MIC: 16 µg/mL (≈ 40.4 µM)
Klebsiella pneumoniae [29]
  MIC: > 512 µg/mL
Klebsiella pneumoniae [30]
  MIC: > 512 µg/mL
Citrobacter freundii
  MIC: > 512 µg/mL
Escherichia coli [31]
  MIC: 16 µg/mL (≈ 40.4 µM)
Escherichia coli [32]
  MIC: 16 µg/mL (≈ 40.4 µM)
Escherichia coli [33]
  MIC: 4 µg/mL (≈ 10.1 µM)
Escherichia coli [34]
  MIC: 16 µg/mL (≈ 40.4 µM)
Klebsiella pneumoniae [35]
  MIC: 16 µg/mL (≈ 40.4 µM)
Klebsiella pneumoniae [36]
  MIC: > 512 µg/mL

## CC(C)(O/N=C(\C(=O)N[C@@H]1C(=O)N2C(C(=O)[O-])=C(C[n+]3ccccc3)CS[C@H]12)c1csc(N)n1)C(=O)O [CEFTAZIDIME]
Klebsiella pneumoniae [1]
  MIC: 512 µg/mL (≈ 937 µM)
Escherichia coli [2]
  MIC: 0.12 µg/mL (≈ 0.22 µM)
Escherichia coli [3]
  MIC: 0.12 µg/mL (≈ 0.22 µM)
Klebsiella pneumoniae [4]
  MIC: 0.25 µg/mL (≈ 0.457 µM)
Escherichia coli [5]
  MIC: 512 µg/mL (≈ 937 µM)
Escherichia coli [6]
  MIC: 0.12 µg/mL (≈ 0.22 µM)
Providencia rettgeri
  MIC: 512 µg/mL (≈ 937 µM)
Klebsiella pneumoniae [7]
  MIC: 512 µg/mL (≈ 937 µM)
Escherichia coli [8]
  MIC: 0.75 µg/mL (≈ 1.37 µM)
Escherichia coli [9]
  MIC: 0.25 µg/mL (≈ 0.457 µM)
Enterobacter cloacae [10]
  MIC: > 512 µg/mL
Escherichia coli [11]
  MIC: 0.12 µg/mL (≈ 0.22 µM)
Escherichia coli [12]
  MIC: 0.75 µg/mL (≈ 1.37 µM)
Escherichia coli [13]
  MIC: 1 µg/mL (≈ 1.83 µM)
Escherichia coli [14]
  MIC: 0.06 µg/mL (≈ 0.11 µM)
Klebsiella pneumoniae [15]
  MIC: 0.12 µg/mL (≈ 0.22 µM)
Escherichia coli [16]
  MIC: 0.12 µg/mL (≈ 0.22 µM)
Enterobacter cloacae [17]
  MIC: 32 µg/mL (≈ 58.5 µM)
Escherichia coli [18]
  MIC: 0.75 µg/mL (≈ 1.37 µM)
Klebsiella pneumoniae [19]
  MIC: 512 µg/mL (≈ 937 µM)
Escherichia coli [20]
  MIC: 0.75 µg/mL (≈ 1.37 µM)
Klebsiella pneumoniae [21]
  MIC: 512 µg/mL (≈ 937 µM)
Escherichia coli [22]
  MIC: 0.75 µg/mL (≈ 1.37 µM)
Klebsiella pneumoniae [23]
  MIC: 0.75 µg/mL (≈ 1.37 µM)
Escherichia coli [24]
  MIC: 0.12 µg/mL (≈ 0.22 µM)
Escherichia coli [25]
  MIC: 0.12 µg/mL (≈ 0.22 µM)
Klebsiella pneumoniae [26]
  MIC: 512 µg/mL (≈ 937 µM)
Klebsiella pneumoniae [27]
  MIC: 0.12 µg/mL (≈ 0.22 µM)
Escherichia coli [28]
  MIC: 0.12 µg/mL (≈ 0.22 µM)
Klebsiella pneumoniae [29]
  MIC: > 512 µg/mL
Klebsiella pneumoniae [30]
  MIC: 512 µg/mL (≈ 937 µM)
Citrobacter freundii
  MIC: 512 µg/mL (≈ 937 µM)
Escherichia coli [31]
  MIC: 512 µg/mL (≈ 937 µM)
Escherichia coli [32]
  MIC: 0.12 µg/mL (≈ 0.22 µM)
Escherichia coli [33]
  MIC: 0.06 µg/mL (≈ 0.11 µM)
Escherichia coli [34]
  MIC: 0.75 µg/mL (≈ 1.37 µM)
Klebsiella pneumoniae [35]
  MIC: 1 µg/mL (≈ 1.83 µM)
Klebsiella pneumoniae [36]
  MIC: 512 µg/mL (≈ 937 µM)
